# ChEMBL document CHEMBL4673212, “Investigation of synergistic antimicrobial effects of the drug combinations of meropenem and 1,2-benzisoselenazol-3(2H)-one derivatives on carbapenem-resistant Enterobacteriaceae producing NDM-1” (Eur J Med Chem, 2018)
# Calls of active or inactive are those of the source. No cut-off for these calls is given here.
# Key:
# [1] = target: Metallo-beta-lactamase type 2 (Klebsiella pneumoniae) (UniProt C7C422); experiment: Binding affinity to denatured N-terminal His6-tagged Klebsiella pneumoniae NDM-1 expressed in Escherichia coli BL21 assessed as formation of compound-intact protein complex by measuring molecular weight measured after 20 mins by ESI-MS analysis
# Summary of the method: (§1)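 NDM-1 (20 µM) incubated 20 min with equimolar compound in 20 mM ammonium acetate. Native sample infused by nano-ESI with spray held ~20 min at 150 V. For the denatured sample, an equal volume of acetonitrile with 0.5% formic acid was added before syringe-pump loading at 5 µL/min. Complex formation was read from mass.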
# [2] = test system: Escherichia coli; experiment: Synergistic antibacterial activity against Escherichia coli TG1 transformed with IncX3 plasmid expressing blaNDM-1 assessed as ratio of negative logarithm of fractional inhibitory concentration index to non-hydrogen atom in presence of meropenem incubated for overnight by CLSI protocol based assay; format: functional; details: time 12 hrs
# Summary of the method: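 In E. coli TG1 carrying the IncX3 blaNDM-1 plasmid, the FIC index was taken from overnight CLSI-based MICs of compound, meropenem and their 1:1 mass mixture, read by eye. Synergistic efficiency = −ln(FIC index) divided by the number of non-hydrogen atoms. At least triplicate assays.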
# [3] = test system: L929; experiment: Cytotoxicity against mouse L929 cells assessed as increase in cell viability at 2 mg/ml measured after 48 hrs by MTT assay; format: cell-based; details: l929, 48 h
# Summary of the method: (§2)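 MTT assay. HeLa or L929 cells were seeded at 1×10^4/well in DMEM with 10% FBS and grown 12 h at 37 °C. They were exposed to 0.13–2 mg/mL compound (DMSO stock) for 48 h, then given 0.5 mg/mL MTT for 3 h at 37 °C. Formazan was dissolved in DMSO and read at 490 nm. Survival % was blank-corrected against the 0.5% DMSO medium control.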
# [4] = test system: Enterobacter cloacae; experiment: Potentiation of meropenem-induced antibacterial activity against carbapenem-resistant Enterobacter cloacae isolate 08 harboring CTX-M-14, TEM-1 and SHV-12 assessed as meropenem MIC by CLSI protocol based assay (reference value: 32 ug/ml); format: functional
# [5] = target: Metallo-beta-lactamase type 2 (Klebsiella pneumoniae) (UniProt C7C422); experiment: Inhibition of wild type N-terminal His6-tagged Klebsiella pneumoniae NDM-1 expressed in Escherichia coli BL21 assessed as inactivation constant using nitrocefin as substrate measured after 30 mins
# Summary of the method: (§3)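 1 nM purified His6-NDM-1 was mixed with varying compound concentrations in 50 mM phosphate buffer ± 50 µM ZnSO4 with BSA. Nitrocefin was added at 7× Km and velocity read at 482 nm, in triplicate. ln(% residual activity) versus incubation time gave kobs, which was fitted hyperbolically against concentration for KI and kinact.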
# [6] = target: Metallo-beta-lactamase type 2 (Klebsiella pneumoniae) (UniProt C7C422); experiment: Inhibition of wild type N-terminal His6-tagged Klebsiella pneumoniae NDM-1 expressed in Escherichia coli BL21 assessed as loss of zinc ion at enzyme active site leading to formation of compound-intact protein complex after 20 mins by ESI-MS analysis
# Summary of the method: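 Native mass analysis: 20 µM purified NDM-1 plus equimolar compound in 20 mM ammonium acetate, 20 min, then infused into nano-ESI source (spray ~20 min at 150 V). Adduct formation and zinc content were read from protein mass.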
# [7] = test system: Klebsiella pneumoniae; experiment: Growth inhibition of carbapenem-resistant Klebsiella pneumoniae isolate 04 harboring CTX-M-14, VIM-1, TEM-1 and SHV-12 by CLSI protocol based assay; format: functional
# [8] = target: Metallo-beta-lactamase type 2 (Klebsiella pneumoniae) (UniProt C7C422); experiment: Inhibition of wild type N-terminal His6-tagged Klebsiella pneumoniae NDM-1 expressed in Escherichia coli BL21 assessed as ratio of Kinact/Ki using nitrocefin as substrate measured after 30 mins; summary of the method: as §3
# [9] = test system: Klebsiella oxytoca; experiment: Growth inhibition of carbapenem-resistant Klebsiella oxytoca isolate 03 harboring SHV-12 by CLSI protocol based assay; format: functional
# [10] = test system: Escherichia coli; experiment: Synergistic antibacterial activity against carbapenem-resistant Escherichia coli isolate 06 harboring CTX-M-14, CTX-M-3 and SHV-12 assessed as fractional inhibitory concentration index in presence of meropenem by CLSI protocol based assay; format: functional
# Summary of the method: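 FIC index from MICs of compound alone, meropenem alone, and the 1:1 (mass) compound–meropenem combination, read by eye after overnight incubation in a CLSI-based assay. FIC index = MICcombo/MICcpd + MICcombo/MICMem. FIC index ≤0.5 counted as synergy. At least triplicate assays. Clinical NDM-1 isolates for 17-39; E. coli TG1 carrying the IncX3 blaNDM-1 plasmid for 15.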
# [11] = target: Metallo-beta-lactamase type 2 (Klebsiella pneumoniae) (UniProt C7C422); experiment: Time dependent inhibition of wild type N-terminal His6-tagged Klebsiella pneumoniae NDM-1 expressed in Escherichia coli BL21 assessed as residual activity using nitrocefin as substrate
# Summary of the method: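 Purified NDM-1 (residues G36–R270, N-terminal His6, expressed in E. coli BL21), 1 nM, mixed with varying inhibitor concentrations in 50 mM phosphate buffer with or without 50 µM ZnSO4, plus BSA. Nitrocefin at 7×Km was the substrate, read at 482 nm. Residual activity was followed against preincubation time, fitted as pseudo-first-order to give KI and kinact. Triplicate assays.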
# [12] = Toxicity in Galleria mellonella wax moth larve assessed as mortality at 10 mg/kg relative to control; format: organism-based; details: in vivo, read-out: Activity
# [13] = test system: L929; experiment: Cytotoxicity against mouse L929 cells assessed as increase in cell viability at 0.13 to 2 mg/ml measured after 48 hrs by MTT assay relative to control; format: cell-based; details: l929, 48 h, dose 0.13-2 mg/ml; summary of the method: as §2
# [14] = test system: L929; experiment: Cytotoxicity against mouse L929 cells assessed as effect on morphological changes at 0.13 to 2 mg/ml by microscopic analysis; format: cell-based; details: dose 0.13-2 mg/ml
# Summary of the method: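 HeLa and L929 cells were examined by microscopy for morphological change after incubation with compound at the MTT-assay concentrations.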
# [15] = test system: Enterobacter cloacae; experiment: Potentiation of meropenem-induced antibacterial activity against NDM-1 producing Enterobacter cloacae isolate 10 infected in Galleria mellonella assessed as increase in larvae survival at 10 mg/kg pretreated for 1hr with compound followed by bacterial infection and measured after 48 hrs (reference value: 20 %); format: functional; details: time 49 hrs
# [16] = test system: Citrobacter freundii; experiment: Potentiation of meropenem-induced antibacterial activity against carbapenem-resistant Citrobacter freundii isolate 35 harboring CTX-M-3, KPC-2 and SHV-12 assessed as meropenem MIC by CLSI protocol based assay (Rvb >= 128 ug/ml); format: functional
# [17] = target: Metallo-beta-lactamase type 2 (Klebsiella pneumoniae) (UniProt C7C422); experiment: Inhibition of wild type N-terminal His6-tagged Klebsiella pneumoniae NDM-1 expressed in Escherichia coli BL21 assessed as residual activity preincubated for 20 mins by rapid high dilution method relative to control
# Summary of the method: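 Reversibility was tested by rapid high dilution: NDM-1 was preincubated 20 min with compound, then diluted. Residual nitrocefin hydrolysis was compared with an enzyme control lacking compound.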
# [18] = target: T1, Metallo-beta-lactamase type 2 (Klebsiella pneumoniae, UniProt C7C422); experiment: Inhibition of wild type N-terminal His6-tagged Klebsiella pneumoniae NDM-1 expressed in Escherichia coli BL21 assessed as inhibition constant using nitrocefin as substrate measured after 30 mins; summary of the method: as §3
# [19] = target: T1, Metallo-beta-lactamase type 2; experiment: (§4) Inhibition of wild type N-terminal His6-tagged Klebsiella pneumoniae NDM-1 expressed in Escherichia coli BL21 using nitrocefin as substrate measured after 30 mins; summary of the method: as §3
# [20] = target: Metallo-beta-lactamase type 2 (Klebsiella pneumoniae) (UniProt C7C422); experiment: as §4; summary of the method: as §3
# [21] = target: Metallo-beta-lactamase type 2 (Klebsiella pneumoniae) (UniProt C7C422); experiment: Binding affinity to wild type N-terminal His6-tagged Klebsiella pneumoniae NDM-1 expressed in Escherichia coli BL21 assessed as formation of compound-intact protein complex by measuring molecular weight measured after 20 mins by ESI-MS analysis; summary of the method: as §1
# [22] = test system: Morganella morganii; experiment: Potentiation of meropenem-induced antibacterial activity against carbapenem-resistant Morganella morganii isolate 26 assessed as meropenem MIC by CLSI protocol based assay (reference value: 64 ug/ml); format: functional
# Chain of Metallo-beta-lactamase type 2 (Klebsiella pneumoniae) (C7C422 whole entry, the tested form may be a part): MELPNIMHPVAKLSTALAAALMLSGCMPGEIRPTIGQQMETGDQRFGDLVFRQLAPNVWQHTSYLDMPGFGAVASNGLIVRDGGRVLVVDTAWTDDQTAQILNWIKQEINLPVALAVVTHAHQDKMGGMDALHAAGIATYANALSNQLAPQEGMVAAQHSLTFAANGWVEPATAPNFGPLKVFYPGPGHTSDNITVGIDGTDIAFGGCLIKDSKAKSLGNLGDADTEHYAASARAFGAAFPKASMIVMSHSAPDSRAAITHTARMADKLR
# T1 sequence (C7C422 whole entry): as the sequence (C7C422 whole entry, the tested form may be a part) above
compound,measurement,setting,value
CC(C)(C)OC(=O)NCCn1[se]c2ccccc2c1=O,Activity,[1],26200 Da
same,Ratio,[2],0.153
same,Activity,[3],Non-Toxic
same,MIC,[4],4 µg/mL
same,Kinact,[5],0.068 min⁻¹
same,inhibition,[6],Active
same,MIC,[7],≥ 128 µg/mL
same,Ratio,[8],0.067 mM⁻¹ s⁻¹
same,MIC,[9],≥ 128 µg/mL
same,fractional inhibitory concentration index (FICI),[10],0.13
same,Activity,[11],11%
same,mortality,[12],100%
same,Activity,[13],70%
same,Activity,[14],Non-Toxic
same,Activity,[15],60%
same,MIC,[16],8 µg/mL
same,Activity,[17],40%
same,Ki,[18],17 µM
same,IC50,[19],13 µM
same,inhibition,[20],Dose-dependent effect
same,Activity,[21],26300 Da
same,MIC,[22],2 µg/mL
O=c1c2ccccc2[se]n1-c1ccccc1 [EBSELEN],Ratio,[2],0.043
same,MIC,[4],32 µg/mL
same,MIC,[7],≥ 128 µg/mL
same,MIC,[9],≥ 128 µg/mL
same,fractional inhibitory concentration index (FICI),[10],1
same,MIC,[16],32 µg/mL
same,MIC,[22],64 µg/mL
